From PubChem BioAssay AID1296 (Columbia University Molecular Screening Center, 2008)
In all, about 130,000 compounds went through this assay and about 1,000 (0.77%) were called active. Not shown: some 1% with an inconclusive outcome.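 How the source made its calls: active means activation at 2 µM above a set limit, confirmed on inspection of the cell images; inconclusive means above the set limit but not confirmed on image inspection; inactive means the rest.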 What follows is part of a selection rich in actives, with near analogues and random picks from the rest.

experiment: insulin gene promoter stimulation in islet cells – imaging, TRM-6 cells (human fetal islet line), eGFP reporter, cell count, primary screen (AID 1296;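 on activation: share of cells whose green reporter signal exceeds an intensity cutoff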;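 on normalized cell count: cells counted after 48 h compound exposure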); settings: at 2 µM; activation: stronger effect = higher value, plate-scaled: unstimulated 0, stimulated control 100; normalized cell count: measured here: cell count (toxicity)
In short: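 Test system: TRM-6 insulin promoter–eGFP reporter cells / Quantity: 1,000 cells per well / Reagent: tamoxifen inducer, 0.75 µM, in seeding medium / Compound dosing: 2 µM final, single concentration / Schedule: overnight tamoxifen, then two-day compound incubation at 37 °C / Measured by: automated fluorescence imaging of paraformaldehyde-fixed, Hoechst-counterstained cells, green channel / Read-out: percent activation from GFP-positive cell fraction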

SMILES	activation	normalized cell count
Cn1c(SCC(=O)N2CCCc3ccccc32)nc2ccccc2c1=O	57.1% (inactive)	100%
CCOC(=O)c1c(NC(=O)c2ccc(Br)o2)sc2c1CCCC2	-3.7% (inactive)	119%
CC(Sc1nncn1C)C(=O)Nc1cc(C(F)(F)F)ccc1N1CCOCC1 (stereo not given)	0% (inactive)	135%
COc1ccc(C)cc1Nc1nc(-c2c(C)[nH]c3ccccc23)cs1	-3.7% (inactive)	68.8%
Cc1ccc2c(Cl)c(C(=O)NCCCn3ccnc3)sc2c1	352% (inactive)	42%
CCN(CC)C(=O)CSc1ncnc2c1cnn2-c1ccccc1	392% (inactive)	43.6%
O=C(CSc1nn(-c2ccc(F)cc2)c(=S)s1)NC1CCS(=O)(=O)C1 (stereo not given)	5.88% (inactive)	104%
CC(=O)NCCC(=O)Nc1nc(C)c(Cc2ccc3c(c2)OCO3)s1	0% (inactive)	42.1%
COc1ccc(N2CCN(C(=O)c3ccc4c(Cl)c5c(nc4c3)CCCC5)CC2)cc1	0% (inactive)	94.9%
CCCC(=O)NC(Nc1ccccc1OC)C(Cl)(Cl)Cl (stereo not given)	-4.35% (inactive)	88%
O=C(CCCN1C(=O)/C(=C/c2ccco2)SC1=S)Nc1ccccc1	0% (inactive)	158%
Cc1ccc2c(NC(=O)C3CC3)cccc2n1	140% (active)	109%
Cc1ccc(C2CC2C(=O)NN)cc1 (stereo not given)	0% (inactive)	90.7%
CCCC1NC(=S)NC(C)=C1C(C)=O (stereo not given)	7.14% (inactive)	103%
CS(=O)(=O)N(Cc1ccccc1)c1ccc(C(=O)NN=C2CCCCCC2)cc1	-6.9% (inactive)	150%
CC1(C)CC(=O)C(N=Nc2ccc(S(=O)(=O)N3CCCCCC3)cc2)=C(O)C1	0% (inactive)	78.9%
Cc1ccc(C(=O)N/C(=C\c2cccs2)C(=O)NCCc2ccccn2)cc1C	392% (active)	87.4%
CCN(CC)S(=O)(=O)c1cc(C(=O)Nc2ccccn2)ccc1C	309% (inactive)	42.6%
CCCOCC(O)CC(CC)C(=O)NNC(=S)Nc1ccccc1 (stereo not given)	0% (inactive)	106%
Cc1cccc(NC(=O)C2CC(=O)OC23CCCC3)c1 (stereo not given)	7.14% (inactive)	75.4%
Cc1ccccc1OCCOc1ccc([N+](=O)[O-])cc1/C=N/n1cnnc1	107% (inactive)	5.92%
C=CCn1c(CCc2ccc(OC(C)C)cc2)n[nH]c1=S	0% (inactive)	117%
COC(=O)CSc1nc(C)c2ccc(OC)cc2n1	438% (active)	69.4%

SMILES	activation	normalized cell count
Cc1cccc(NC(=O)COc2ccccc2C)n1	406% (active)	56.6%
CN(C)c1nnnn1-c1ccc(Cl)cc1	0% (inactive)	128%
COCCn1c(SCC(=O)Nc2ccc3c(c2)CCC3)nc2ccccc2c1=O	1.3% (inactive)	117%
CN1CCC(OC(=O)COc2ccc(Cl)cc2Cl)CC1	453% (active)	63.1%
COc1ccc(CS(=O)/C(Cl)=C(/Cl)C(=O)Nc2ccc(OC)nc2)cc1 (stereo not given)	669% (active)	10.6%
O=C(Cc1coc2ccc3ccccc3c12)NCc1cccs1	-2.94% (inactive)	153%
Cc1cccc(-n2cc(CN3CCN(C(=O)c4ncn[nH]4)CC3)c(-c3cccc(F)c3)n2)c1	0% (inactive)	108%
O=C(O)COc1ccc(/C=N/O)cc1Br	8.33% (inactive)	101%
Cc1ccc(OC(=O)c2cc3ccccc3o2)cc1	79.3% (active)	174%
COc1ccc(OCC(=O)N2CCN(C(=O)c3cccs3)CC2)cc1	9.09% (inactive)	125%
CCOc1ccc(NC(=S)NC(=O)/C=C/c2ccc(OC)cc2)c([N+](=O)[O-])c1	8.82% (inactive)	139%
CC(C)NC(=O)C(=O)N/N=C/c1ccco1	0% (inactive)	130%
CCCc1nc2c([nH]1)C(c1cccnc1)C(C#N)=C(N)O2 (stereo not given)	-6.67% (inactive)	147%
Cc1ccc(S(=O)(=O)c2ccc(Cl)cc2)cc1S(=O)(=O)NC(C(=O)O)C(C)C (stereo not given)	3.85% (inactive)	127%
Cc1ccc(C(=O)N/C(=C/c2cccs2)C(=O)N2CCCCC2)cc1	0% (inactive)	111%
COc1ccc(OCC(=O)N2CCN(C(=O)COc3ccccc3)CC2)cc1	411% (active)	70.2%
COC(=O)c1ccc(CSc2ccccc2C)o1	230% (active)	122%
O=C(CSc1nc2ccccc2o1)N1c2ccccc2Sc2ccc(Cl)cc21	-4.44% (inactive)	77.2%
CC1(C)CC(=O)c2cnc3nc4ccccc4n3c2C1	-76.2% (inactive)	56.3%
CC(C)CCNC(=O)CC1C(=O)N(Cc2ccccc2)C(C)c2nc3ccccc3n21 (stereo not given)	127% (inactive)	118%
CCN(CC(=O)NC(=O)NCc1ccccc1)Cc1nc2ccccc2c(=O)[nH]1	8.33% (inactive)	68.7%
CCC(C)NC(=O)c1nn(C)c(=O)c2ccccc12 (stereo not given)	-5.56% (inactive)	169%
